Source: PubChem
Compounds with a hit are over-represented: about 2.4% of the library has one in this group of screens.
Neddylation inh: cullin neddylation inhibition; actives 0.58% (n = 360,000); P61081+Q13564; TR-FRET cullin neddylation, biochemical; inhibition, % at 25 µM; in the data active = inhibition above about 36%
Rpn11 inh: inhibitors of human proteasome Rpn11 | O00487 | human 26S proteasome, Ub4-pepOG fluorescence polarization; 20S core pre-blocked with epoxomicin | AID 588493 | inhibition, % at 20 µM | actives 0.59% (n = 360,000);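 active = inhibition at 20 µM, scaled to each plate's controls, above about 33%, limit read from the data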
CSN inh: blocks human CSN-mediated cullin deneddylation; Q92905; Purified CSN, SCF-Nedd8-OG deneddylation, fluorescence polarization; inhibition, % at 12.5 µM; actives 0.38% (n = 360,000);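 active = pattern-corrected inhibition above about 35%, with an unprinted fluorescence ratio check between 0.5 and 1.5, limit read from the data, passing the limit was not always enough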;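 also: 0% = enzyme with substrate and 100% = substrate without enzyme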
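Assay system: HEK293T-derived human Csn5 enzyme; quantity: 0.24 nM enzyme; medium: Tris/NaCl/DTT buffer, pH 7.5; also added: substrate SCFSkp2-Nedd8OG, 10 nM; doses: 12.5 µM compound; schedule: 90 min reaction at room temperature; signal: FP; read-out: % inhibition of substrate cleavage by Csn5; benchmarks: substrate-only high control, full reaction low control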
Rin1 Abl inh: human Rin1-Abl interaction inhibition; TR-FRET Rin1/Abl binding, biochemical; inhibition, % at 7.35 µM; actives 0.4% (n = 360,000); AID 588664; in the data active = inhibition above about 5%, passing the limit was not always enough
TPT1 inhibitor: inhibitors of Candida albicans tRNA 2'-phosphotransferase TPT1. recombinant caTPT1, FP RNA substrate dephosphorylation. inhibition, % at 5 µM. actives 0.81% (n = 300,000);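 active = inhibition above the mean of all tested compounds plus 3 SD, set per screening campaign, cut at about 24% in these data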;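 also: plate controls were DMSO alone for no effect and ferristatin control at 100 nM for full effect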
HNF4A DNA FP: change in binding of human HNF4 alpha to DNA; actives 0.3% (n = 360,000); P41235; HNF4a-FITC DNA binding, fluorescence polarization, 1 h; activity change, % at 10 µM; in the data active = activity change above about 30%, passing the limit was not always enough
Target sequence (P41235 whole entry, looked up): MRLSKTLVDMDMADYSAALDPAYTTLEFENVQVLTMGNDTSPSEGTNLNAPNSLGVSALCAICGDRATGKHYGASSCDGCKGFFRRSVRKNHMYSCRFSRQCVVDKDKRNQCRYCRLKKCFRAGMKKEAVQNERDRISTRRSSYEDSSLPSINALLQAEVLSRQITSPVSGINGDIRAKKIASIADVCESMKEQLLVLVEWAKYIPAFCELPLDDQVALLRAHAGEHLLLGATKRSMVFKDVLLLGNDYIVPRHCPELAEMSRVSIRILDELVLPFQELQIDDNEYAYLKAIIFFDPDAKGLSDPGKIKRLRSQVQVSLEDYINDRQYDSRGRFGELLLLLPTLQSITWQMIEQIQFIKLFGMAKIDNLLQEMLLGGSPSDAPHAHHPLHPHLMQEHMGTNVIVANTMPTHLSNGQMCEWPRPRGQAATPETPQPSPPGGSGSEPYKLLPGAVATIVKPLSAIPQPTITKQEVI
* hit, by the source's call; . = no result shown.

SMILES	Neddylation inh	Rpn11 inh	CSN inh	Rin1 Abl inh	TPT1 inhibitor	HNF4A DNA FP
COc1ccc(C(c2c(NC(=O)c3ccco3)sc(C)c2C)N2CCOCC2)cc1 (configuration not stated)	45*	1	-1	4	.	-3
Cc1ccccc1CS(=O)(=O)CC(O)CN1CCCC1=O (configuration not stated)	-5	-15	-2	1	0	2
CC(OC(=O)CC(C)c1ccccc1)C(=O)Nc1ccc(Cl)cn1 (configuration not stated)	-7	-1	43*	2	.	-1
COc1cc(/C=C2\C(=O)N(c3cccc(C(=O)O)c3)N=C2C)ccc1OCc1ccccc1	1	-2	3	6	.	1
CN1CCN(S(=O)(=O)Cc2ccc(Cl)cc2)CC1	-1	4	-7	0	-1	-1
O=C1NC(=S)S/C1=C\c1ccc(SCc2ccco2)o1	-4	182*	56	12*	90*	-21
COc1cc(CNc2ncnc3c2ncn3[C@H]2CN(Cc3ccccc3)C[C@@H](COC(C)=O)O2)cc(OC)c1OC	0	4	2	4	.	2
COc1ccc(OC)c(NC(=O)CCC(=O)N(Cc2ccc(OC)c(OC)c2)c2nccs2)c1	4	0	43*	2	-4	-3
CC(C)C[C@H]1CNC(=S)N1C[C@H]1CCCN1C[C@H](CC(C)C)N1C[C@H](Cc2ccc(O)cc2)N(CC2CCCCC2)C1=S	1	.	-2	.	.	-3
Cc1ccc(-c2csc3nc(-c4ccncc4)[nH]c(=O)c23)cc1	36	.	44*	-3	2	77*
Cc1cc(C[n+]2ccccc2)c2nsnc2c1	45*	2	-4	-4	2	-4
COc1ccc(CN2CC[C@@H]3CN(C(C)=O)[C@H](c4ccccc4Br)C[C@@H]32)cc1	-11	6	161*	7	.	1
CCc1cc(Cn2nc(-c3ccccc3)cc2C(=O)NCC2CC2)on1	-9	-13	1	2	1	-3
CCOC(=O)CCCCCC(=O)Nc1ccc2c(c1)C(=O)N([C@H](C)CO)C[C@H](C)[C@H](CN(C)C(=O)C1CCCCC1)OCCCC[C@@H](C)O2	9	5	0	3	.	1
COc1ccc(S(=O)(=O)NCc2csc(C)n2)cc1OC	2	-4	0	2	-3	-2
COC(=O)c1sc(N2C(=O)C(O)=C(C(=O)c3ccc(C)o3)C2c2ccco2)nc1C (configuration not stated)	2	15	1	-1	8	-1
CN(C)c1ccc(Cl)c(NC(N)=S)c1	-12	-4	-4	-2	.	-12
CCOC(=O)c1cc(OC)c2cccc(CN3CCC(C)(C(=O)NCCOC)C3)c2c1 (configuration not stated)	50*	-60	-11	-3	.	-26
O=C(Nc1c(Cl)cccc1Cl)Oc1cccc2cccnc12	.	51*	0	2	.	1
COc1ccc2[nH]cc(CCNC(=O)CC[C@H]3O[C@@H](n4cc(C)c(=O)[nH]c4=O)C[C@@H]3O)c2c1	3	-2	4	-1	.	0
O=C(/C=C/c1ccccc1)c1cc(Br)ccc(=O)c1O	-25	16	34	1	17	3
COc1ccc(NC(=O)CNC(=O)Cc2cccc3ccccc23)cc1	2	0	37*	0	.	-4
CCNC(=O)C1(C)CCN(C(=O)c2ccc(OC)c(OC)c2)C1 (configuration not stated)	-3	-1	2	2	.	6
CC(NC(=O)c1ccc(NC(=O)CC2SC(N3CCCC3)=NC2=O)cc1)c1ccc(S(N)(=O)=O)cc1 (configuration not stated)	3	2	-2	3	1	-5
COc1ccc(C(CNC(=O)CN(C)S(=O)(=O)c2ccc(C)cc2)N2CCCC2)cc1 (configuration not stated)	-6	-1	-3	-1	.	0
SMILES	Neddylation inh	Rpn11 inh	CSN inh	Rin1 Abl inh	TPT1 inhibitor	HNF4A DNA FP
CCN(CC(=O)NC(C)(C)C)C(=O)CN1c2cccc3cccc(c23)S1(=O)=O	51*	2	-4	0	3	5
COC(=O)c1c(NC(=O)CC2Sc3ccc(C(F)(F)F)cc3NC2=O)sc(C)c1C (configuration not stated)	1	0	2	1	-2	2
CCCCN(C(=O)CCCSc1nc2ccccc2[nH]1)c1c(N)n(Cc2ccccc2)c(=O)[nH]c1=O	-3	-2	3	3	1	-2
Cc1ccc(-c2nc3ncccc3o2)cc1NC(=O)C(C)(C)C	41*	-4	1	2	3	-6
C#CCN1C=CC(=O)[C@@H](OC(=O)NCCC)[C@H]1c1ccccc1Br	0	-4	-2	0	.	0
COC(=O)c1cc(OC)c(OC)cc1NCC(=O)Nc1ccc(C)cc1	47*	6	-1	1	-2	-3
COC12CC(=O)C(C(C)=O)=C(O)C1(C)c1c(O)c(C)c(O)c(C(C)=O)c1O2 (configuration not stated)	-4	.	43*	3	.	65*
C#CCOCCOCCOCCNc1nc(N2CCN(C(=O)C(Cc3ccc(O)cc3)n3cc(C(N)C(C)CC)nn3)CC2)nc(N2CCN(C(=O)C(Cc3ccc(O)cc3)n3cc(C(N)C(C)CC)nn3)CC2)n1 (configuration not stated)	-14	12	-5	8	-4	3
COc1cccc(-c2nn(-c3ccccc3)cc2CNC(C)Cn2cncn2)c1 (configuration not stated)	0	-4	38*	2	-4	1
CN(C)/N=C/C=C1\CC/C(=C\c2ccc(F)c(F)c2)C1=O	-23	25	22	-2	17	15
Nc1cc(C(F)(F)F)ccc1Nc1ccccc1	11	7	-1	-1	2	2
O=C(O)C/C(=C\c1ccc2c(c1)OCO2)c1nc2ccccc2s1	45*	0	-2	-1	-4	11
CCN(CC)CCNC(=O)c1cc2c(=O)n(C)c3ccccc3c2n1C	39*	8	0	0	-6	-4
COc1ccccc1CC(=O)Nc1ccc(Cl)cc1C(=O)O	38	0	1	1	-3	2
N#Cc1c(NC(=O)c2ccco2)sc2c1CCC2	13	14	39*	-4	2	-16
CCN1CCc2c(sc(NC(=S)NC(=O)c3ccccc3)c2C#N)C1	4	19	48*	-4	28*	9
CC(NC(=O)C12CC3CC(CC(C3)C1)C2)C(=O)N/N=C/C1=C(N2CCOCC2)C(=C\c2cccc([N+](=O)[O-])c2)/CC1 (configuration not stated)	-10	4	4	4	-4	1
CCOC(=O)c1c(-c2ccc(C)cc2)csc1/N=C/N(C)C	-14	8	3	-2	2	0
O=[N+]([O-])c1cccc(CSc2nc3ccccc3[nH]2)c1	-32	-6	1	-1	-1	-5
